Laboratory results as given in ChEMBL document CHEMBL1143074, “Symplocamide A, a potent cytotoxin and chymotrypsin inhibitor from the marine Cyanobacterium Symploca sp” (J Nat Prod, 2008).
Active and inactive are the calls of the source. The rule behind the calls is not given here.

Legend:
[1] = Inhibition of trypsin at 10 uM
[2] = Inhibition of chymotrypsin
In short: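 Spectrophotometric assay: 0.0025 mg/mL chymotrypsin (0.0086 U) with 0.53 mM BTEE in 38 mM Tris-HCl pH 7.8, 53 mM CaCl2, 0.5 mM HCl and 32% MeOH at 25 °C. Inhibitor (from MeOH dilutions, final 6.25 × 10-5 to 7.5 × 10^-9 M) was equilibrated with substrate before enzyme addition. Absorbance at 256 nm was followed for 5 min, and the 0.5–1.5 min interval was analyzed.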

## CC[C@H](C)[C@@H]1NC(=O)[C@H](Cc2ccc(O)cc2)N(C)C(=O)[C@H]([C@@H](C)CC)N2C(=O)C(CCC2O)NC(=O)[C@H](CC(C)C)NC(=O)[C@@H]2C(OC1=O)C(C)CN2C(=O)[C@H](CCC(N)=O)NC(C)=O (stereo in doubt; form 1)
[1]
  Activity: inactive

## CC[C@H](C)[C@@H]1NC(=O)[C@H](Cc2ccc(O)cc2)N(C)C(=O)[C@H]([C@@H](C)CC)N2C(=O)C(CCC2O)NC(=O)[C@H](CC(C)C)NC(=O)[C@@H]2C(OC1=O)C(C)CN2C(=O)[C@H](CCC(N)=O)NC(C)=O (stereo in doubt; form 1) [NOSTOPEPTIN B]
[2]
  IC50: 1730 nM

## CC(=O)N[C@@H](CCC(N)=O)C(=O)N[C@@H]1C(=O)N[C@@H](CC(C)C)C(=O)N[C@H]2CC[C@@H](O)N(C2=O)[C@@H](Cc2ccccc2)C(=O)N(C)[C@@H](Cc2ccc(O)c(Cl)c2)C(=O)N[C@@H](C(C)C)C(=O)O[C@H]1C [CYANOPEPTOLIN 954]
[1]
  Activity: inactive
[2]
  IC50: 40 nM

## CCCCCC(=O)N[C@@H](CC(=O)O)C(=O)N[C@@H]1C(=O)N[C@@H](Cc2ccc(O)cc2)C(=O)N[C@H]2CC[C@@H](O)N(C2=O)[C@@H](CC(C)C)C(=O)N(C)[C@@H](Cc2ccccc2)C(=O)N[C@@H](C(C)C)C(=O)O[C@@H]1C [CYANOPEPTOLIN 963A]
[1]
  Activity: inactive
[2]
  IC50: 900 nM

## CC(C)C[C@@H]1NC(=O)[C@@H](NC(=O)[C@@H](NC(=O)[C@H](C)NC(=O)[C@H](CCCc2ccc(O)cc2)NC(=O)[C@H](O)CO)C(C)C)[C@@H](C)OC(=O)[C@H](C(C)C)NC(=O)[C@H](Cc2ccc(O)c(Br)c2)N(C)C(=O)[C@H]([C@@H](C)O)N2C(=O)[C@H](CC[C@H]2O)NC1=O [LARGAMIDE D]
[1]
  Activity: inactive
[2]
  IC50: 10000 nM

## CC(C)C[C@@H]1NC(=O)[C@@H](NC(=O)[C@@H](NC(=O)[C@@H](C)NC(=O)[C@H](CCCc2ccc(O)cc2)NC(=O)[C@H](O)CO)C(C)C)[C@@H](C)OC(=O)[C@H](C(C)C)NC(=O)[C@H](Cc2ccc(O)c(Cl)c2)N(C)C(=O)[C@H]([C@@H](C)O)N2C(=O)[C@H](CC[C@H]2O)NC1=O [LARGAMIDE E]
[1]
  Activity: inactive
[2]
  IC50: 10000 nM

## CC(C)[C@H](NC(=O)[C@@H](C)NC(=O)[C@H](CCCc1ccc(O)cc1)NC(=O)[C@H](O)CO)C(=O)N[C@@H]1C(=O)N[C@@H](Cc2ccc(O)cc2)C(=O)N[C@H]2CC[C@@H](O)N(C2=O)[C@@H]([C@@H](C)O)C(=O)N(C)[C@@H](Cc2ccc(O)c(Br)c2)C(=O)N[C@@H](C(C)C)C(=O)O[C@@H]1C [LARGAMIDE F]
[1]
  Activity: inactive
[2]
  IC50: 4000 nM

## C/C=C1\NC(=O)[C@@H](NC(=O)[C@H](CCc2ccc(O)cc2)NC(=O)[C@H](C)NC(=O)[C@H](O)COS(=O)(=O)O)[C@@H](C)OC(=O)[C@H](C(C)C)NC(=O)[C@H](Cc2ccc(O)cc2)N(C)C(=O)[C@H](Cc2ccccc2)N2C(=O)[C@H](CC[C@H]2O)NC1=O [LYNGBYASTATIN 4]
[1]
  Activity: inactive

## CC[C@H](C)[C@@H]1NC(=O)[C@H](Cc2ccccc2)N(C)C(=O)[C@H](C(C)C)N2C(=O)[C@H](CC[C@H]2O)NC(=O)[C@H](CC2C=CC(O)CC2)NC(=O)[C@@H](NC(=O)[C@@H](N)CCC(=O)O)[C@@H](C)OC1=O (stereo partly specified) [MICROPEPTIN 88A]
[1]
  Activity: inactive
[2]
  IC50: 400 nM

## CCCC(=O)N[C@@H](Cc1ccccc1)C(=O)N[C@@H](CCC(=O)O)C(=O)N[C@@H]1C(=O)N[C@@H](Cc2ccc(O)cc2)C(=O)N[C@H]2CC[C@@H](O)N(C2=O)[C@@H](C(C)C)C(=O)N(C)[C@@H](Cc2ccccc2)C(=O)N[C@@H]([C@@H](C)CC)C(=O)O[C@@H]1C [MICROPEPTIN 88C]
[1]
  Activity: inactive
[2]
  IC50: 4500 nM

## CCCC(=O)N[C@@H](Cc1ccccc1)C(=O)N[C@@H](CCC(=O)O)C(=O)N[C@@H]1C(=O)N[C@@H](CC2C=CC(O)CC2)C(=O)N[C@H]2CC[C@@H](O)N(C2=O)[C@@H](C(C)C)C(=O)N(C)[C@@H](Cc2ccccc2)C(=O)N[C@@H]([C@@H](C)CC)C(=O)O[C@@H]1C (stereo partly specified) [MICROPEPTIN 88D]
[1]
  Activity: inactive
[2]
  IC50: 8960 nM

## CCCC(=O)N[C@@H](Cc1ccccc1)C(=O)N[C@@H](CCC(=O)O)C(=O)N[C@@H]1C(=O)N[C@@H](CC(C)C)C(=O)N[C@H]2CC[C@@H](O)N(C2=O)[C@@H](C(C)C)C(=O)N(C)[C@@H](Cc2ccccc2)C(=O)N[C@@H]([C@@H](C)CC)C(=O)O[C@@H]1C [MICROPEPTIN 88E]
[1]
  Activity: inactive
[2]
  IC50: 4900 nM

## CCCC(=O)N[C@@H](Cc1ccccc1)C(=O)N[C@@H](CCC(=O)OC)C(=O)N[C@@H]1C(=O)N[C@@H](Cc2ccc(O)cc2)C(=O)N[C@H]2CC[C@@H](O)N(C2=O)[C@@H](C(C)C)C(=O)N(C)[C@@H](Cc2ccccc2)C(=O)N[C@@H]([C@@H](C)CC)C(=O)O[C@@H]1C [MICROPEPTIN 88F]
[1]
  Activity: inactive
[2]
  IC50: 3020 nM

## CC[C@H](C)[C@@H]1NC(=O)[C@H](Cc2ccccc2)N(C)C(=O)[C@H](C(C)C)N2C(=O)[C@H](CC[C@H]2O)NC(=O)[C@H](Cc2ccc(O)cc2)NC(=O)[C@@H](NC(=O)[C@H](CCC(=O)O)NC(=O)[C@H](Cc2ccc(O)cc2)NC(C)=O)[C@@H](C)OC1=O [MICROPEPTIN 88Y]
[1]
  Activity: inactive
[2]
  IC50: 1300 nM

## CCCCCC(=O)NCC(=O)N[C@H](C(=O)N[C@@H]1C(=O)N[C@@H](CCC(N)=O)C(=O)N[C@H]2CC[C@@H](O)N(C2=O)[C@@H](Cc2ccccc2)C(=O)N(C)[C@@H](Cc2c[nH]c3ccccc23)C(=O)N[C@@H](C(C)C)C(=O)O[C@@H]1C)[C@@H](C)O [MICROPEPTIN 103]
[1]
  Activity: inactive
[2]
  IC50: 960 nM

## CCCCCC(=O)N[C@@H](CC(=O)O)C(=O)N[C@@H]1C(=O)N[C@@H](Cc2ccc(O)cc2)C(=O)N[C@H]2CC[C@@H](O)N(C2=O)[C@@H]([C@@H](C)CC)C(=O)N(C)[C@@H](Cc2ccc(O)cc2)C(=O)N[C@@H](C(C)C)C(=O)O[C@@H]1C [MICROPEPTIN SD979]
[1]
  Activity: inactive
[2]
  IC50: 2400 nM

## CCCCCC(=O)N[C@@H](CC(=O)O)C(=O)N[C@@H]1C(=O)N[C@@H](Cc2ccc(O)cc2)C(=O)N[C@H]2CC[C@@H](O)N(C2=O)[C@@H]([C@@H](C)CC)C(=O)N(C)[C@@H](Cc2c[nH]c3ccccc23)C(=O)N[C@@H](C(C)C)C(=O)O[C@@H]1C [MICROPEPTIN SD1002]
[1]
  Activity: inactive
[2]
  IC50: 3130 nM

## CC[C@H](C)[C@@H]1NC(=O)[C@H](Cc2ccc(O)cc2)N(C)C(=O)[C@H](CC(C)C)N2C(=O)[C@H](CC[C@H]2O)NC(=O)[C@H](CCC(N)=O)NC(=O)[C@@H](NC(=O)[C@@H](O)Cc2ccc(O)cc2)[C@@H](C)OC1=O [MICROPEPTIN SF909]
[1]
  Activity: inactive
[2]
  IC50: 4400 nM

## CCCCCC(=O)N[C@@H](CCC(N)=O)C(=O)N[C@@H]1C(=O)N[C@@H](Cc2ccc(O)cc2)C(=O)N[C@H]2CC[C@@H](O)N(C2=O)[C@@H](Cc2ccccc2)C(=O)N(C)[C@@H](Cc2ccc(O)cc2)C(=O)N[C@@H](C(C)C)C(=O)O[C@@H]1C [MICROPEPTIN T1]
[1]
  Activity: inactive
[2]
  IC50: 2850 nM

## CC[C@H](C)[C@@H]1NC(=O)[C@H](Cc2ccc(O)cc2)N(C)C(=O)[C@H](Cc2ccccc2)N2C(=O)[C@H](CC[C@H]2O)NC(=O)[C@H](Cc2ccccc2)NC(=O)[C@@H](NC(=O)[C@@H](O)COP(=O)(O)O)[C@@H](C)OC1=O [MICROPEPTIN T 20]
[2]
  IC50: 2.5 nM

## CCCC(=O)N[C@@H](CCC(N)=O)C(=O)N1CC(C)C2OC(=O)[C@H]([C@@H](C)CC)NC(=O)[C@H](Cc3ccc(O)cc3)N(C)C(=O)[C@H]([C@@H](C)CC)N3C(=O)C(CCC3O)NC(=O)[C@H](CC(C)C)NC(=O)[C@H]21 (stereo partly specified) [NOSTOPEPTIN A]
[1]
  Activity: inactive
[2]
  IC50: 1470 nM

## CC(=O)N[C@@H](CCC(N)=O)C(=O)N[C@@H]1C(=O)N[C@@H](CC(C)C)C(=O)N[C@H]2CC[C@@H](O)N(C2=O)[C@@H](Cc2ccccc2)C(=O)N(C)[C@@H](Cc2ccc(O)cc2)C(=O)N[C@@H](C(C)C)C(=O)O[C@@H]1C [NOSTOPEPTIN BN920]
[1]
  Activity: inactive
[2]
  IC50: 110 nM

## CC[C@H](C)[C@@H]1NC(=O)[C@H](Cc2ccc(O)cc2)N(C)C(=O)[C@H](CC(C)C)N2C(=O)[C@H](CC[C@H]2O)NC(=O)[C@H](CC(C)C)NC(=O)[C@@H]2[C@@H](OC1=O)C(C)CN2C(=O)[C@H](CCC(N)=O)NC(C)=O (stereo partly specified) [NOSTOPEPTIN E]
[1]
  Activity: inactive
[2]
  IC50: 3600 nM

## CC[C@@H](C)[C@@H]1NC(=O)[C@H](Cc2ccc(OC)cc2)N(C)C(=O)[C@H]([C@@H](C)CC)N2C(=O)[C@H](CC[C@H]2O)NC(=O)[C@H](CCc2ccc(OC)cc2)NC(=O)[C@@H](NC(=O)[C@H](CCc2ccc(O)cc2)NC(=O)[C@@H](COS(=O)(=O)O)OC)[C@@H](C)OC1=O [OSCILLAPEPTIN B]
[2]
  IC50: 1780 nM

## CC[C@@H](C)[C@@H]1NC(=O)[C@H](Cc2ccccc2)N(C)C(=O)[C@H]([C@@H](C)CC)N2C(=O)[C@H](CC[C@H]2OC)NC(=O)[C@H](CC2C=CC(O)C=C2)NC(=O)[C@@H](NC(=O)[C@@H](CCc2ccc(O)cc2)NC(=O)[C@@H](CO)OC)[C@@H](C)OC1=O (stereo partly specified) [OSCILLAPEPTIN C]
[2]
  IC50: 2820 nM

## CC[C@H](C)[C@@H]1NC(=O)[C@H](Cc2ccccc2)N(C)C(=O)[C@H]([C@@H](C)CC)N2C(=O)[C@H](CC[C@H]2O)NC(=O)[C@H](C[C@H]2C=C[C@H](O)CC2)NC(=O)[C@@H](NC(=O)[C@H](CCc2ccc(O)cc2)NC(=O)[C@@H](COS(=O)(=O)O)OC)[C@@H](C)OC1=O [OSCILLAPEPTIN D]
[2]
  IC50: 1950 nM

## CC[C@@H](C)[C@@H]1NC(=O)[C@H](Cc2ccccc2)N(C)C(=O)[C@H]([C@@H](C)CC)N2C(=O)[C@H](CC[C@H]2O)NC(=O)[C@H](CCc2ccc(O)cc2)NC(=O)[C@@H](NC(=O)[C@@H](CCc2ccc(O)cc2)NC(=O)[C@@H](COS(=O)(=O)O)OC)[C@@H](C)OC1=O [OSCILLAPEPTIN E]
[2]
  IC50: 2640 nM
